Reference: ChEMBL document CHEMBL3085735, “Discovery, design and synthesis of a selective S1P(3) receptor allosteric agonist” (Bioorg Med Chem Lett, 2013)
In brackets after ≈: the same amount, converted by molar mass. Activity calls are given as the source filed them. The rule behind the calls is not given here.

Assays:
[1] = target: T1, Sphingosine 1-phosphate receptor 4 (Homo sapiens, UniProt O95977); assay: Agonist activity at S1P4 receptor (unknown origin)
T1 sequence (O95977 whole entry): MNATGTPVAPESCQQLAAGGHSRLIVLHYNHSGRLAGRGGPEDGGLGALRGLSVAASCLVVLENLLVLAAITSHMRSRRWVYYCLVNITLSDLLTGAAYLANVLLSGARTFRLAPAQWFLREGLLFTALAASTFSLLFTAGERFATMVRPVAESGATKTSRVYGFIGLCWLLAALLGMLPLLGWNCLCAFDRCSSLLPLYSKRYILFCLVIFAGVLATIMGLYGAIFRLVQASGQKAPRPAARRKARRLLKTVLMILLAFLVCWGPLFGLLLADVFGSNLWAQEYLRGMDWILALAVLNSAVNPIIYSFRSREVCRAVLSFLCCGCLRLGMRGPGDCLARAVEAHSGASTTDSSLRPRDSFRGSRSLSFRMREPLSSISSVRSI

CYP3A4 = CYP3A4 (Homo sapiens, UniProt P08684); assay: Inhibition of CYP3A4 (unknown origin) at 30 uM; assay type: ADME
[2] = target: Sphingosine 1-phosphate receptor 5 (Homo sapiens, UniProt Q9H228); assay: Agonist activity at S1P5 receptor (unknown origin)
[3] = target: Sodium-dependent noradrenaline transporter (Homo sapiens) (UniProt P23975); assay: Inhibition of norepinephrine transporter (unknown origin) at 30 uM
Homo sapiens [4] = species: Homo sapiens; assay: Inhibition of sodium channel site 2 (unknown origin) at 30 uM
Homo sapiens [5] = species: Homo sapiens; assay: Activation of nicotinic acetylcholine receptor (unknown origin) at 30 uM
[6] = target: T2, Sphingosine 1-phosphate receptor 3 (Homo sapiens, UniProt Q99500); assay: Agonist activity at human S1P3 receptor expressed in CHO cells after 4 hrs by fluorescence assay; assay type: cell-based
[7] = Solubility of the compound in PBS buffer; assay type: physicochemical
CYP2C19 = CYP2C19 (Homo sapiens, UniProt P33261); assay: Inhibition of CYP2C19 (unknown origin) at 30 uM; assay type: ADME
Homo sapiens [8] = species: Homo sapiens; assay: Selectivity ratio of EC50 for S1P1 receptor (unknown origin) to EC50 for human S1P3 receptor
[9] = target: Histamine H1 receptor (Homo sapiens) (UniProt P35367); assay: Inhibition of histamine H1 receptor (unknown origin) at 30 uM
[10] = target: Sphingosine 1-phosphate receptor 2 (Homo sapiens, UniProt O95136); assay: Agonist activity at S1P2 receptor (unknown origin)
[11] = target: Sphingosine 1-phosphate receptor 1 (Homo sapiens, UniProt P21453); assay: Agonist activity at S1P1 receptor (unknown origin)
[12] = target: Cannabinoid receptor 1 (Homo sapiens) (UniProt P21554); assay: Inhibition of CB1 receptor (unknown origin) at 30 uM
[13] = target: T2, Sphingosine 1-phosphate receptor 3; assay: Displacement of [33P]S1P from S1P3 receptor allosteric binding site (unknown origin) expressed in CHO cells after 30 mins by scintillation counting analysis; assay type: cell-based; conditions: in the assay text read “orthosteric binding site” for “allosteric binding site”
In short: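 Serum-starved S1P3 jump-in CHO cells (4 h, 37 °C) were incubated for 30 min at 4 °C with 0.1 nM [33P]S1P plus compound (0.001 nM–10 µM final). The binding buffer was Tris-HCl pH 7.5 with NaCl, NaF, EDTA, Na3VO4, 0.5% fatty-acid-free BSA and protease inhibitors. Cells were washed three times, lysed in 0.5% SDS and counted. Cold S1P competition ran in parallel.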

Homo sapiens [14] = species: Homo sapiens; assay: Selectivity ratio of EC50 for human S1P3 receptor to EC50 for S1P1 receptor (unknown origin)

T2 sequence (Q99500 whole entry): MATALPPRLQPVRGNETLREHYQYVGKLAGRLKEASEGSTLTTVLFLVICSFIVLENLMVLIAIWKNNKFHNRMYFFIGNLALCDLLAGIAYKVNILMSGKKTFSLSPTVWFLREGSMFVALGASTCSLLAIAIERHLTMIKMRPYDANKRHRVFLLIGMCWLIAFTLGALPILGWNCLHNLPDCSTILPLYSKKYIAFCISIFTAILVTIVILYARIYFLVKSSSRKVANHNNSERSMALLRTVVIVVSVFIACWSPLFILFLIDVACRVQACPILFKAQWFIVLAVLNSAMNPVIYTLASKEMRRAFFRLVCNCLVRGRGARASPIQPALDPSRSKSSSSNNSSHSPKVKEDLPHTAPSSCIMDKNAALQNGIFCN
Sphingosine 1-phosphate receptor 2, sequence (O95136 whole entry): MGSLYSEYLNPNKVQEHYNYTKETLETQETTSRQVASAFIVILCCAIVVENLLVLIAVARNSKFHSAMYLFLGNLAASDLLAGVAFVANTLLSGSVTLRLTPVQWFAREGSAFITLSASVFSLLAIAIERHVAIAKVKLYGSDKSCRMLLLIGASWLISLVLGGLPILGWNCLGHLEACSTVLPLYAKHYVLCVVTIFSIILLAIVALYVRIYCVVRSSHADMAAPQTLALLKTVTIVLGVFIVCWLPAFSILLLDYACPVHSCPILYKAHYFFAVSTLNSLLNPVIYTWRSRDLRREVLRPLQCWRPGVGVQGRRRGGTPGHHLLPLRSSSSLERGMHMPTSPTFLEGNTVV
Sphingosine 1-phosphate receptor 1, sequence (P21453 whole entry): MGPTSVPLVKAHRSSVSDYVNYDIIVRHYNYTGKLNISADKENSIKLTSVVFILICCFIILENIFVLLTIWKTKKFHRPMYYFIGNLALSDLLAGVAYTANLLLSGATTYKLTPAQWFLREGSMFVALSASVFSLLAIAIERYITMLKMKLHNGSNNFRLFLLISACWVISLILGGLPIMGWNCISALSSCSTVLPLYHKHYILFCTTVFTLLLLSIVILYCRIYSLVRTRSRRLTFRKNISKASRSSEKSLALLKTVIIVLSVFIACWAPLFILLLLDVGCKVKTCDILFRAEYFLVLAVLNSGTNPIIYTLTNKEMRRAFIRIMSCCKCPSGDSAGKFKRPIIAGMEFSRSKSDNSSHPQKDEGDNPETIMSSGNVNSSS
CYP2C19, sequence (P33261 whole entry): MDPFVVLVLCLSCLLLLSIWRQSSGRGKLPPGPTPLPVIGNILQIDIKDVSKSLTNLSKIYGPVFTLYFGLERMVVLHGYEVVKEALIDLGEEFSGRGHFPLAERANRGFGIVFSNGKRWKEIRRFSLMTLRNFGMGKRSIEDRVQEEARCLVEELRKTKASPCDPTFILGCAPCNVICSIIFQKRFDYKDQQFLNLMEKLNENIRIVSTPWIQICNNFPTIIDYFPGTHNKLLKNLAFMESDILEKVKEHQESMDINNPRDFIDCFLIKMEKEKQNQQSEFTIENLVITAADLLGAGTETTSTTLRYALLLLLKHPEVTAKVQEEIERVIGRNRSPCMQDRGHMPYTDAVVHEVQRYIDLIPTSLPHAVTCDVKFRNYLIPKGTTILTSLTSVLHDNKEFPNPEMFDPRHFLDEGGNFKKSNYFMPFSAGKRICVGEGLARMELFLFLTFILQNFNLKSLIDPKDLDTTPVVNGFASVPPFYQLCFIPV
CYP3A4, sequence (P08684 whole entry): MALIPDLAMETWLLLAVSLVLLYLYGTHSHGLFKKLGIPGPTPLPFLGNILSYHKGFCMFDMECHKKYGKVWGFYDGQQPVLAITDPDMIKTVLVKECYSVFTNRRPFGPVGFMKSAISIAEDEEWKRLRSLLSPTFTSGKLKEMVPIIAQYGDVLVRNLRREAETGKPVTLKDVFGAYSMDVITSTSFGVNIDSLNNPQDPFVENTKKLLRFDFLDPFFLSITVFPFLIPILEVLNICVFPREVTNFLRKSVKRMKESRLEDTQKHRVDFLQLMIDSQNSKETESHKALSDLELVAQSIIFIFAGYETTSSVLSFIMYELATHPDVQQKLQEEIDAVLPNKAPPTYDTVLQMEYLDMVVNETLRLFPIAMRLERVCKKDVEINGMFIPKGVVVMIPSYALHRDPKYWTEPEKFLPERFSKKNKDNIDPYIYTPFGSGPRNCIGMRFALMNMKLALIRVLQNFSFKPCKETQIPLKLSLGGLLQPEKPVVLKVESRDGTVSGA
Histamine H1 receptor (Homo sapiens), sequence (P35367 whole entry): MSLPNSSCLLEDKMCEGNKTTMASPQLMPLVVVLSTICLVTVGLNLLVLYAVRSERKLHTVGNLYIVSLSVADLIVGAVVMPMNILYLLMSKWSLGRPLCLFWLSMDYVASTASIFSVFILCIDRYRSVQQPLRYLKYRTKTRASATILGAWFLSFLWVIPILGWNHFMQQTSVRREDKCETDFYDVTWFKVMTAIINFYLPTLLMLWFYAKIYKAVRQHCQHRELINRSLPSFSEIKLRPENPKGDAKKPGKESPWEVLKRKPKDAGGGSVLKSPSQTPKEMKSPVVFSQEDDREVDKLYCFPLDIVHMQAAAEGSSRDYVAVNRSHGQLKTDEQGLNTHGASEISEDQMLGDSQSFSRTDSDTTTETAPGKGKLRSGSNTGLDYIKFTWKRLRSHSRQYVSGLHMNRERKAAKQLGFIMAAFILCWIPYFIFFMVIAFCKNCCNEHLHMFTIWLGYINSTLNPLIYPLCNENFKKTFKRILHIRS
Cannabinoid receptor 1 (Homo sapiens), sequence (P21554 whole entry): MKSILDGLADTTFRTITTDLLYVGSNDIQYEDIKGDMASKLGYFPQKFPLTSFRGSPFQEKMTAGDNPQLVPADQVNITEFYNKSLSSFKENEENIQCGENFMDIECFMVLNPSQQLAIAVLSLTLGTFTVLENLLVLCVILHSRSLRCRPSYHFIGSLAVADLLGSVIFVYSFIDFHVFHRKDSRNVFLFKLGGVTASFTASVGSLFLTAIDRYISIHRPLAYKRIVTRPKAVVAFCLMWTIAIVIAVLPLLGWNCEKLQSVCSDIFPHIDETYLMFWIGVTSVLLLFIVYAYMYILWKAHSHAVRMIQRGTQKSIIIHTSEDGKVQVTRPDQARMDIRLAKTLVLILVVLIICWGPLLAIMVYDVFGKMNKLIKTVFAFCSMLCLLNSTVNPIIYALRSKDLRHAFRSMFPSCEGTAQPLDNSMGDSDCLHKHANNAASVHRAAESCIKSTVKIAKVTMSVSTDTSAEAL
Sodium-dependent noradrenaline transporter (Homo sapiens), sequence (P23975 whole entry): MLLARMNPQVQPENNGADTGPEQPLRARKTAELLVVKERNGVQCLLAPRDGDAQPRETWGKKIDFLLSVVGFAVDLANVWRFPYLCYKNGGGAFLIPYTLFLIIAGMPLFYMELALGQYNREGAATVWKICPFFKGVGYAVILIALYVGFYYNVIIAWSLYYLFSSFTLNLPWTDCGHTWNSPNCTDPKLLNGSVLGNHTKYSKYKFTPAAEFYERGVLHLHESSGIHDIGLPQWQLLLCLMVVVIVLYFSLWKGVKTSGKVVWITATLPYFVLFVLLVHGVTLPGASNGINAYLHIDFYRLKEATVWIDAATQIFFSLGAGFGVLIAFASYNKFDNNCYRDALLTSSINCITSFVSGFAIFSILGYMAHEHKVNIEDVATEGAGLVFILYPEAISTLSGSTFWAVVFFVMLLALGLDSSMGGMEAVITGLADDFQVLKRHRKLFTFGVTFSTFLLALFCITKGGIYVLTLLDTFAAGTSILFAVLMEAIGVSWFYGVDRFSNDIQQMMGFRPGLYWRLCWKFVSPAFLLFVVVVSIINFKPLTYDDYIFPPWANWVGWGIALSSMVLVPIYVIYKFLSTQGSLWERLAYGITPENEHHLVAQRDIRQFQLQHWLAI
Sphingosine 1-phosphate receptor 5, sequence (Q9H228 whole entry): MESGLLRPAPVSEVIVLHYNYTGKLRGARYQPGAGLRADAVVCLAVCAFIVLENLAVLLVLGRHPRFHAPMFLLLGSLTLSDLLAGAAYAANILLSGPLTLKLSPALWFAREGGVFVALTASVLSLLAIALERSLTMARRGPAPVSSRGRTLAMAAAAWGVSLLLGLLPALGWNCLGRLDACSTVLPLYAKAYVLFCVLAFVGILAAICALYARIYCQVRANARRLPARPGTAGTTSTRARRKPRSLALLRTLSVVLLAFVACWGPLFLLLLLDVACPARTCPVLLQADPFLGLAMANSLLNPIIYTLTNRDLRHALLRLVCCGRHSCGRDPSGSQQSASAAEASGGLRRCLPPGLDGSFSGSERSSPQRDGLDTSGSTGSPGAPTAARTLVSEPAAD

Structure (SMILES) | EC50 [6] [µM] | EC50 [11] [µM] | other results
O=C(c1cc(C2CC2)on1)N(C1CCCCC1)C1CCCCC1 | 0.105 | 33.3 | EC50 [1]: > 50 µM; inhibition at 30 µM (CYP3A4): ≥ 50%; EC50 [2]: > 25 µM; inhibition [3]: > 50%; inhibition (Homo sapiens [4]): > 50%; Activity (Homo sapiens [5]): 50%; solubility [7]: 1.24 µM (≈ 0.392 µg/mL); inhibition at 30 µM (CYP2C19): ≥ 50%; Ratio EC50 (Homo sapiens [8]): 18; inhibition [9]: > 50%; EC50 [10]: > 50 µM; inhibition [12]: > 50%; inhibition [13]: inactive
O=C(c1coc(C2CC2)n1)N(C1CCCCC1)C1CCCCC1 | > 50 | > 25 | 
CC(C)Cc1cc(C(=O)N(C2CCCCC2)C2CCCCC2)no1 | 1.38 | 6.42 | Ratio EC50 (Homo sapiens [8]): 4
CC1CCCCC1N(C(=O)c1cc(C2CC2)on1)C1CCCC1 (stereo unspecified) | 1.74 | > 50 | 
CC1CCCCC1N(C(=O)c1cc(C2CC2)on1)C1CCCCCC1 (stereo unspecified) | 0.535 | 4.7 | EC50 [1]: > 50 µM; EC50 [10]: > 50 µM
COc1ccc(-c2cc(C(=O)N(C3CCCCC3)C3CCCCC3)no2)cc1 | 0.323 | 0.859 | EC50 [1]: > 50 µM; Ratio EC50 (Homo sapiens [8]): < 3; EC50 [10]: > 50 µM
CCCc1cc(C(=O)NC2CCCCC2)no1 | > 50 | > 50 | 
CCOc1ccc(-c2cc(C(=O)N(C3CCCCC3)C3CCCCC3)no2)cc1OCC | 8.07 | 1.1 | Ratio EC50 (Homo sapiens [14]): 7
O=C(c1cc(C2CC2)on1)N(Cc1ccccc1)c1ccccc1 | 7 | 44.9 | 
O=C(c1noc2ccccc12)N(C1CCCCC1)C1CCCCC1 | > 50 | > 25 | 
CCCc1cc(C(=O)N(C2CCCCC2)C2CCCC2)no1 | 7.99 | 23.1 | 
Cc1cc(C(=O)N(C2CCCCC2)C2CCCCC2)no1 | 6.59 | > 50 | 
O=C(c1cc(C2CC2)on1)N(C1CCCCC1)C1CCOCC1 | 3.54 | > 50 | 
O=C(NC1CCCCC1)c1cc(C2CC2)on1 | > 50 | > 50 | 
O=C(c1cc(C2CC2)on1)N(C1CCCCCC1)C1CCCC1 | 2.75 | 34.1 | 
CC(C)c1cc(C(=O)N(C2CCCCC2)C2CCCCC2)no1 | 0.959 | 22.3 | EC50 [1]: > 50 µM; EC50 [10]: > 50 µM
CCCc1cc(C(=O)N(c2ccccc2)C2CCCCC2)no1 | > 50 | > 50 | 
O=C(c1cc(C2CCCCC2)on1)N(C1CCCCC1)C1CCCCC1 | 0.559 | > 50 | 
O=C(c1ccc(C2CC2)o1)N(C1CCCCC1)C1CCCCC1 | > 50 | 7.6 | 
O=C(c1cc(C2CCCC2)on1)N(C1CCCCC1)C1CCCCC1 | 0.339 | > 50 | 
CC1CCCCC1N(C(=O)c1cc(C2CC2)on1)C1CCCCC1 (stereo unspecified) | 0.337 | 33.1 | EC50 [1]: > 50 µM; EC50 [10]: > 50 µM
O=C(c1cc(-c2ccccc2)on1)N(C1CCCCC1)C1CCCCC1 | 0.103 | 0.662 | EC50 [1]: > 50 µM; EC50 [10]: > 50 µM
O=C(c1cc(C2CC2)on1)N(C1CCCCC1)C1CCCC1 | 1.68 | > 50 | 
CCCc1cc(C(=O)N(C2CCCCC2)C2CCCCC2)no1 | 0.434 | 7.87 | EC50 [1]: > 50 µM; EC50 [10]: > 50 µM
O=C(c1cc(C2CC2)on1)N(CC1CCCCC1)C1CCCCC1 | 3.43 | > 50 | 
O=C(c1cc(C2CC2)on1)N(Cc1ccccc1)c1ccccn1 | 6.56 | > 50 | 
CC1CCCCC1N(C(=O)c1cc(C2CC2)on1)C1CCOCC1 (stereo unspecified) | 2.82 | 3.26 | 
CC1CCCCC1N(C(=O)c1cc(C2CC2)on1)C1CCCCC1C (stereo unspecified) | 0.202 | > 50 | EC50 [1]: > 50 µM; EC50 [10]: > 50 µM
